Measurements reported in publication PMC7115694 (European Journal of Medicinal Chemistry, 2010).

Legend:
Format in all cases: cell-based
[1] = system: Vesicular stomatitis virus; experiment: microbe, parasite or virus in culture; details: HEL, read-out: EC50 Vesicular stomatitis virus
Vaccinia virus = experiment: microbe, parasite or virus in culture; details: Orthopoxvirus vaccinia, HEL, read-out: EC50 Vaccinia virus
[2] = system: Herpes simplex virus-1 (KOS); experiment: microbe, parasite or virus in culture; details: Human alphaherpesvirus 1, HEL, read-out: EC50 Herpes simplex virus-1 (KOS)
HEL cells = experiment: Cytotoxicity in uninfected cell cultures; details: microscopically detectable alteration of cell morphology
Outline: (§1)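 Uninfected cell cultures are exposed to serial dilutions of test compound in parallel with the virus cytopathicity assays. Cells are examined microscopically. Minimum cytotoxic concentration is the lowest concentration causing a microscopically detectable alteration of normal cell morphology.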

[3] = system: Herpes simplex virus-2 (G); experiment: microbe, parasite or virus in culture; details: Human alphaherpesvirus 2, HEL, read-out: EC50 Herpes simplex virus-2 (G)
Feline Herpes virus = experiment: organism not typed; details: CRFK, read-out: EC50 Feline Corona Virus
Vero cells = experiment: Cytotoxicity in uninfected cell cultures; details: cell morphology
Outline: as §1

Para-influenza-3 virus = experiment: organism not typed; details: Vero, read-out: EC50 Para-influenza-3 virus
Staphylococcus aureus = experiment: MIC by tube dilution method; details: observed, S. aureus, 37 °C 24 h
Aspergillus niger = experiment: MIC by tube dilution method; details: observed, A. niger, 25 °C 7 d
[4] = system: S. aureus, B. subtilis and E. coli; experiment: Average antibacterial activity; details: average antibacterial activity (pMICsa + pMICbs + pMICec)/3
S. aureus = experiment: Minimum bactericidal concentration; details: static when MBC 3-fold higher than MIC
HeLa cells = experiment: Cytotoxicity in uninfected cell cultures; details: cell morphology
Outline: as §1

Candida albicans = experiment: MIC by tube dilution method; details: observed, C. albicans, 37 °C 48 h
C. albicans and A. niger = experiment: Average antifungal activity; details: average antifungal activity (pMICca + pMICan)/2
Bacillus subtilis = experiment: MIC by tube dilution method; details: observed, B. subtilis, 37 °C 24 h
Outline: (§2)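 Test compound is diluted in double strength nutrient broth (I.P.) by tube dilution, with ciprofloxacin as reference. Samples incubated at 37 °C for 24 h. MIC is the lowest concentration inhibiting microbial growth, transformed into pMIC for analysis.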

Escherichia coli = experiment: MIC by tube dilution method; details: observed, E. coli, 37 °C 24 h
Outline: as §2

Reovirus-1 = experiment: organism not typed; details: Vero, read-out: EC50 Reovirus-1
[5] = system: S. aureus, B. subtilis, E. coli, C. albicans and A. niger; experiment: Average antimicrobial activity; details: mean of five pMIC values
Sindbis virus = experiment: microbe, parasite or virus in culture; details: Vero, read-out: EC50 Sindbis virus

O=c1[nH]c(=O)n([C@H]2C[C@H](O)[C@@H](CO)O2)cc1/C=C/Br [Brivudin]
EC50 [1]: > 250 µM | EC50 (Vaccinia virus): 112 µM

Nc1nc(O)c2ncn(COC(CO)CO)c2n1 [Ganciclovir]
EC50 [1]: > 100 µM | EC50 [2]: 0.03 µM | EC50 (Vaccinia virus): > 100 µM | Minimum cytotoxic concentration (HEL cells): >100 µM | EC50 [3]: 0.03 µM

Cc1ccccc1C(=O)n1c(-c2ccc(S(=O)(=O)O)cc2)nc2ccccc21 [Compound 10]
EC50 (Feline Herpes virus): > 100 mg/L | Minimum cytotoxic concentration (Vero cells): >100 µg/mL | EC50 (Para-influenza-3 virus): > 100 mg/L | pMICsa (Staphylococcus aureus): 2.10 | pMICan (Aspergillus niger): 1.20 | pMICab [4]: 2.10 | bacteriostatic/bactericidal action against S. aureus (S. aureus): active bacteriocidal agents | Cytotoxicity Minimum cytotoxic concentration (HeLa cells): >100 µg/mL | pMICca (Candida albicans): 1.50 | pMICaf (C. albicans and A. niger): 1.35 | Minimum cytotoxic concentration (HEL cells): >100 µg/mL | pMICbs (Bacillus subtilis): 2.10 | pMICec (Escherichia coli): 2.10 | EC50 (Reovirus-1): > 100 mg/L | pMICam [5]: 1.80

Cc1ccc(S(=O)(=O)n2c(-c3ccc(S(=O)(=O)O)cc3)nc3ccccc32)cc1 [Compound 20]
EC50 (Feline Herpes virus): > 100 mg/L | EC50 (Sindbis virus): > 100 mg/L | Minimum cytotoxic concentration (Vero cells): >100 µg/mL | EC50 (Para-influenza-3 virus): > 100 mg/L | pMICsa (Staphylococcus aureus): 1.84 | pMICan (Aspergillus niger): 1.23 | pMICab [4]: 1.74 | Cytotoxicity Minimum cytotoxic concentration (HeLa cells): >100 µg/mL | pMICca (Candida albicans): 1.54 | pMICaf (C. albicans and A. niger): 1.39 | Minimum cytotoxic concentration (HEL cells): >100 µg/mL | pMICbs (Bacillus subtilis): 1.84 | pMICec (Escherichia coli): 1.54 | EC50 (Reovirus-1): > 100 mg/L | pMICam [5]: 1.60

NC(=O)c1ncn([C@@H]2O[C@H](CO)[C@@H](O)[C@H]2O)n1 [Ribavirin]
EC50 (Sindbis virus): > 250 µM | Minimum cytotoxic concentration (Vero cells): >250 µM | EC50 [1]: > 250 µM | EC50 [2]: 1 µM | EC50 (Para-influenza-3 virus): 95 µM | EC50 (Vaccinia virus): 10 µM | Cytotoxicity Minimum cytotoxic concentration (HeLa cells): >250 µM | Minimum cytotoxic concentration (HEL cells): >250 µM | EC50 [3]: 2 µM

O=C(c1ccc(O)cc1O)n1c(-c2ccc(S(=O)(=O)O)cc2)nc2ccccc21 [Compound 7]
EC50 (Feline Herpes virus): > 100 mg/L | Minimum cytotoxic concentration (Vero cells): >100 µg/mL | EC50 (Para-influenza-3 virus): > 100 mg/L | pMICsa (Staphylococcus aureus): 2.12 | pMICan (Aspergillus niger): 1.22 | pMICab [4]: 2.32 | Cytotoxicity Minimum cytotoxic concentration (HeLa cells): >100 µg/mL | pMICca (Candida albicans): 1.52 | pMICaf (C. albicans and A. niger): 1.37 | Minimum cytotoxic concentration (HEL cells): 100 µg/mL | pMICbs (Bacillus subtilis): 2.42 | pMICec (Escherichia coli): 2.42 | EC50 (Reovirus-1): > 100 mg/L | pMICam [5]: 1.94

Nc1ccn(C[C@@H](CO)OCP(=O)(O)O)c(=O)n1 [Cidofovir]
EC50 [1]: > 250 µM | EC50 [2]: 0.4 µM | EC50 (Vaccinia virus): > 250 µM | EC50 [3]: 0.2 µM

O=C(c1ccccc1Cl)n1c(-c2ccc(S(=O)(=O)O)cc2)nc2ccccc21 [Compound 4]
EC50 (Feline Herpes virus): > 100 mg/L | Minimum cytotoxic concentration (Vero cells): >100 µg/mL | EC50 (Para-influenza-3 virus): > 100 mg/L | pMICsa (Staphylococcus aureus): 2.09 | pMICan (Aspergillus niger): 1.22 | pMICab [4]: 2.11 | Cytotoxicity Minimum cytotoxic concentration (HeLa cells): >100 µg/mL | pMICca (Candida albicans): 1.52 | pMICaf (C. albicans and A. niger): 1.37 | Minimum cytotoxic concentration (HEL cells): >100 µg/mL | pMICbs (Bacillus subtilis): 1.82 | pMICec (Escherichia coli): 2.42 | EC50 (Reovirus-1): > 100 mg/L | pMICam [5]: 1.81

O=C(c1ccccc1)n1c(-c2ccc(S(=O)(=O)O)cc2)nc2ccccc21 [Compound 2]
EC50 (Feline Herpes virus): > 100 mg/L | Minimum cytotoxic concentration (Vero cells): >100 µg/mL | EC50 (Para-influenza-3 virus): > 100 mg/L | pMICsa (Staphylococcus aureus): 2.08 | pMICan (Aspergillus niger): 1.48 | pMICab [4]: 2.11 | Cytotoxicity Minimum cytotoxic concentration (HeLa cells): >100 µg/mL | pMICca (Candida albicans): 1.78 | pMICaf (C. albicans and A. niger): 1.63 | Minimum cytotoxic concentration (HEL cells): >100 µg/mL | pMICbs (Bacillus subtilis): 2.12 | pMICec (Escherichia coli): 2.12 | EC50 (Reovirus-1): > 100 mg/L | pMICam [5]: 1.92

CCCCCCCC/C=C/CCCCCCCC(=O)n1c(-c2ccc(S(=O)(=O)O)cc2)nc2ccccc21 [Compound 18, 4-(1-octadec-9-enoyl-1H-benzoimidazol-2-yl)-benzenesulfonic acid]
EC50 (Feline Herpes virus): > 100 mg/L | Minimum cytotoxic concentration (Vero cells): >100 µg/mL | EC50 (Para-influenza-3 virus): > 100 mg/L | pMICsa (Staphylococcus aureus): 2.24 | pMICan (Aspergillus niger): 1.63 | pMICab [4]: 2.11 | Cytotoxicity Minimum cytotoxic concentration (HeLa cells): >100 µg/mL | pMICca (Candida albicans): 1.94 | pMICaf (C. albicans and A. niger): 1.79 | Minimum cytotoxic concentration (HEL cells): >100 µg/mL | pMICbs (Bacillus subtilis): 2.24 | pMICec (Escherichia coli): 1.85 | EC50 (Reovirus-1): > 100 mg/L | pMICam [5]: 1.98

C=C(C)C(=O)n1c(-c2ccc(S(=O)(=O)O)cc2)nc2ccccc21 [Compound 14]
EC50 (Feline Herpes virus): > 100 mg/L | Minimum cytotoxic concentration (Vero cells): >100 µg/mL | EC50 (Para-influenza-3 virus): > 100 mg/L | pMICsa (Staphylococcus aureus): 1.74 | pMICan (Aspergillus niger): 1.14 | pMICab [4]: 1.84 | Cytotoxicity Minimum cytotoxic concentration (HeLa cells): >100 µg/mL | pMICca (Candida albicans): 1.44 | pMICaf (C. albicans and A. niger): 1.29 | Minimum cytotoxic concentration (HEL cells): >100 µg/mL | pMICbs (Bacillus subtilis): 1.74 | pMICec (Escherichia coli): 2.04 | EC50 (Reovirus-1): > 100 mg/L | pMICam [5]: 1.62

O=C(c1cccnc1)n1c(-c2ccc(S(=O)(=O)O)cc2)nc2ccccc21 [Compound 15]
EC50 (Feline Herpes virus): > 100 mg/L | Minimum cytotoxic concentration (Vero cells): >100 µg/mL | EC50 (Para-influenza-3 virus): > 100 mg/L | pMICsa (Staphylococcus aureus): 2.13 | pMICan (Aspergillus niger): 1.48 | pMICab [4]: 2.22 | Cytotoxicity Minimum cytotoxic concentration (HeLa cells): >100 µg/mL | pMICca (Candida albicans): 1.75 | pMICaf (C. albicans and A. niger): 1.62 | Minimum cytotoxic concentration (HEL cells): >100 µg/mL | pMICbs (Bacillus subtilis): 2.13 | pMICec (Escherichia coli): 2.39 | EC50 (Reovirus-1): > 100 mg/L | pMICam [5]: 1.98

O=C(c1ccc(Cl)cc1)n1c(-c2ccc(S(=O)(=O)O)cc2)nc2ccccc21 [Compound 5]
EC50 (Feline Herpes virus): > 100 mg/L | Minimum cytotoxic concentration (Vero cells): >100 µg/mL | EC50 (Para-influenza-3 virus): > 100 mg/L | pMICsa (Staphylococcus aureus): 2.12 | pMICan (Aspergillus niger): 1.22 | pMICab [4]: 2.22 | Cytotoxicity Minimum cytotoxic concentration (HeLa cells): >100 µg/mL | pMICca (Candida albicans): 1.52 | pMICaf (C. albicans and A. niger): 1.37 | Minimum cytotoxic concentration (HEL cells): >100 µg/mL | pMICbs (Bacillus subtilis): 2.13 | pMICec (Escherichia coli): 2.42 | EC50 (Reovirus-1): > 100 mg/L | pMICam [5]: 1.88
